Bioassay records deposited in PubChem BioAssay by several laboratories.
Rows were chosen to be rich in hits. Some 3.7% of all compounds tested hit in one or more screens of this group.
Beta2AR agonist = beta2AR agonists driving receptor internalization, primary screen, cell-based, FAP fluorogen, flow cytometry. Am2.2-beta2AR cells. response, % (test concentration not listed). 340,000 compounds, 0.43% hits;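 active = response above a set limit, near 3 SD of response in nonfluorescent compounds, cut at about 42% in these data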
Target sequence (P07550 whole entry, looked up): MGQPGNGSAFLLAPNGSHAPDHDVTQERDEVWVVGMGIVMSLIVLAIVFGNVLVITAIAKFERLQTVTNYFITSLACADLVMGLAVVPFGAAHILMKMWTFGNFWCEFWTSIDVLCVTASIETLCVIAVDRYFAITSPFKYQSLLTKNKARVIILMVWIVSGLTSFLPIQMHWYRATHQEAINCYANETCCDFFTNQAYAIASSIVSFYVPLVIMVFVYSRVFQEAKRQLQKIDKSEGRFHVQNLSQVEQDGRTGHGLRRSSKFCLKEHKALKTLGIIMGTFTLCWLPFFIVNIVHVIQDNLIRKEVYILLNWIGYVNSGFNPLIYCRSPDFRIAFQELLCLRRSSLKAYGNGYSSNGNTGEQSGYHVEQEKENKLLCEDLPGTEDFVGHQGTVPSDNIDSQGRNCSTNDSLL
UPR CHOP act = activators of apoptotic CHOP UPR arm, primary screen, cell-based, CHO-CHOP luciferase reporter, luminescence, uHTS | UPR activation; percent of tunicamycin response over DMSO baseline | activation, % at 10 µM | 330,000 compounds, 0.34% hits | AID 449763, 2010;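 active = at 10 µM dose, activation of 40% or more, normalized to positive control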;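 also: 100% = tunicamycin at 10 µg/mL and 0% = DMSO alone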
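System: CHO-CHOP luciferase reporter cell line; amount: 500 cells/well; buffer or medium: F12 medium containing 10% fetal bovine serum; incubation: 6 h compound exposure at 37 °C after overnight seeding; measured by: luciferase luminescence after 10 min with Steady-Glo reagent; evaluation: % reporter activation, DMSO baseline versus tunicamycin full activation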
Mdm2 MdmX PPI = inhibitors of human Mdm2-MdmX association, primary screen, cell-based, luminescence, split luciferase, SaOS-2, uHTS; Protein Mdm4 (Homo sapiens) + E3 ubiquitin-protein ligase Mdm2 (Homo sapiens), …; SaOS-2 split-luciferase Mdm2/MdmX complementation; inhibition, % at 8 µM; 330,000 compounds, 3% hits;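 active = inhibition of at least 50% at 8 µM in the primary screen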
Dynein cargo inh = inhibitors of GR-EGFP nuclear translocation, primary screen, dynein cargo transport inhibitor project, imaging, high-content, 3617.4 mouse cells. test concentration mostly 20 µM; stimulated with dexamethasone, 1 µM; active compounds read low. z-score, hits read low. 220,000 compounds, 0.47% hits. AID 1381, 2008;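 active = plate z-score of nuclear minus cytoplasmic receptor signal below a set negative limit, without overly bright fluorescence or cell loss, cut at about -3.5 in these data, passing the limit was not always enough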;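 also: z-score of nuclear minus cytoplasmic ring GR-EGFP intensity difference per well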
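medium = tetracycline-free induction medium containing charcoal-stripped FBS | also added = 1.0 µM final dexamethasone stimulus | schedule = 48 h induction, 1 h compound, 30 min dex at 37 °C | technique = fixed, Hoechst-stained cells imaged at 10x for EGFP | measure = GR-EGFP nuclear translocation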
MDM2 E3 inh = MDM2-luciferase reporter signal enhancers, primary screen, MDM2 E3 ligase inhibitor project, cell-based, luminescence, 1536-well; cell-based MDM2 ubiquitination luciferase reporter, 2 h; 0 = plate control, 100 = twice control, blank-subtracted; signal enhancement, % at 5 µM; 210,000 compounds, 0.11% hits;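 active = signal enhancement of 30% or more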;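 also: luminescence tracks abundance of the self-degrading MDM2-luciferase fusion protein; higher signal means inhibition of MDM2 E3 ligase activity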
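Assay system: stable mammalian line carrying autodegrading MDM2–luciferase fusion reporter; Input: 2000 cells in each well; Compound dosing: single-point 5 µM; Schedule: 2 h compound exposure at 37 °C; Signal: SteadyLite luciferase luminescence after 15 min room-temperature reagent incubation; Evaluation: % luminescence enhancement versus blank-corrected plate control mean; Benchmarks: plate controls and plate blanks.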
UPR XBP1 act = activators of adaptive XBP1 UPR arm, primary screen, cell-based, CHO-XBP1 luciferase reporter, luminescence, uHTS | IRE1-XBP1 UPR activation; percent of tunicamycin response, DMSO as zero | activation, % at 20 µM | 330,000 compounds, 0.33% hits | AID 463104, 2010;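 active = versus positive control, 20 µM dose yields 30% or more activation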;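 also: 100% = tunicamycin at 10 µg/mL and 0% = DMSO only wells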
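Material: IRE1-XBP1 luciferase reporter CHO line / Quantity: one thousand reporter cells per well / Buffer or medium: F12 with 10% serum / Compound: 20 µM single concentration, DMSO 1% / Times: 6 h treatment, 37 °C / Detection: Steady-Glo luciferase glow luminescence, 10 min after reagent addition / Benchmarks: tunicamycin high, DMSO low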
UPR XBP1 confirm = IRE1-XBP1 UPR arm activators, confirmation, cell-based, CHO-XBP1 luciferase reporter, luminescence, single concentration. shares compounds with UPR XBP1 act. activation, % at 20 µM. 1,000 compounds, 63% hits. AID 485299, 2010;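 active = reporter signal at least 30% of the positive control's activation in two or more of four replicate wells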;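 also: plate controls were DMSO negative control for no effect and tunicamycin 10 µg/mL positive control for full effect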
* = called active by the depositor; . = no result shown.

SMILES	Beta2AR agonist	UPR CHOP act	Mdm2 MdmX PPI	Dynein cargo inh	MDM2 E3 inh	UPR XBP1 act	UPR XBP1 confirm
Cc1cc(C)n(-c2nc(Nc3ccccc3)nc(-n3nc(C)cc3C)n2)n1	-3	0	13	-0.53	-11	-3	.
CC(CC(=O)N(CCC1=CCCCC1)c1c(N)n(Cc2ccccc2)c(=O)[nH]c1=O)c1ccccc1 (stereo unspecified)	3	6	21	.	.	40*	16
CC1=CC(C)(C)n2c(O)c(N=NC(N)=S)c3cc(C)cc1c32	-8	22	17	-0.39	-4	31*	3
Cn1cccc1Cc1nnc(SCC(=O)Nc2nc3ccccc3s2)n1CCc1ccccc1	-8	5	27	2.3	-16	30*	13
Cc1c(NC(=O)CSc2ccc(Cl)cc2)cccc1-c1nc2cc(Cl)ccc2o1	0	9	10	-0.68	-8	42*	59*
CCOc1cccc(C(=O)Nc2ccc(S(=O)(=O)Nc3cc(C)on3)cc2)c1	3	1	17	.	.	-2	.
CCCCNC(=O)C1CCN(Cc2ccc(OCc3ccccc3)c(OC)c2)CC1	16	3	-18	.	.	1	.
CC(Sc1nnnn1C)C(=O)Nc1cc(S(=O)(=O)N2CCCCC2)ccc1Cl (stereo unspecified)	3	0	-5	.	.	0	.
CC1=Nc2cc(C(=O)O)ccc2Sc2ccc(Br)cc21	5	0	-23	0.19	.	-3	.
O=C(Nc1ccc(Cl)cc1)Nc1ccccc1Sc1ncc([N+](=O)[O-])s1	22	12	-22	-1.9	-12	40*	31*
CC[C@H](C)[C@@H](CNC)NC[C@@H](Cc1ccc(O)cc1)NCC(C)(C)C	0	0	39	.	.	-1	.
CCCn1c(SCc2nc3sc(C)c(C)c3c(=O)[nH]2)nc2ccccc2c1=O	-9	-2	48	-0.75	-15	78*	180*
CCCCCCN1Cc2ccccc2C1	5	1	-11	0.27	-30	-2	.
N#Cc1cnn2c1nc(N1CCCCC1)c1ccccc12	-1	14	47	-0.1	-7	47*	41*
COc1ccc(-c2cc(C(F)(F)F)nc(SCC(=O)Nc3ccc4c(c3)OCO4)n2)cc1	4	0	44	0.15	-9	55*	0
COC(=O)c1ccc(CSc2nc3ccccc3c(=O)n2-c2ccccc2)o1	15	-2	-12	0.82	-6	35*	12
N#CCC(=O)Nc1ccc(C(=O)N2CCN(S(=O)(=O)c3ccc4ccccc4c3)CC2)cc1	-7	1	28	.	.	-2	.
O=[N+]([O-])c1ccccc1/C=C/C=N/n1c(-c2cc(-c3ccccc3)n[nH]2)n[nH]c1=S	5	0	33	0.087	-13	39*	4
Clc1ccc2[nH]cc(-c3nnnn3-c3ccccc3)c2c1	-7	-1	31	-0.11	5	3	.
Nc1nc(Nc2ccccc2)nc(NC2CCCCC2)c1[N+](=O)[O-]	12	3	27	.	.	43*	35*
CCOC(=O)c1nnc(-c2ccccc2)nc1Sc1c(Cl)cccc1Cl	22	26	34	-1.3	-4	47*	97*
CCOc1ccc(S(=O)(=O)N2CCCCC2)cc1NC(=O)Cc1ccsc1	1	3	40	.	.	5	.
COC(=O)c1ccc(-c2ccc([C@H]3[C@H]4C=CC[C@@H](C)[C@@H]4C(=O)N3Cc3ccccc3)c(F)c2)cc1	5	2	39	0.51	19	0	.
CN(C)CC/C=C1\c2cc(Cl)ccc2Sc2cc(F)c(F)cc21	3	2	36	.	.	3	.
Cc1cc(C(=O)N/N=C/c2ccc(-c3cccc(Br)c3)o2)n[nH]1	20	9	28	-0.17	-5	32*	4
SMILES	Beta2AR agonist	UPR CHOP act	Mdm2 MdmX PPI	Dynein cargo inh	MDM2 E3 inh	UPR XBP1 act	UPR XBP1 confirm
Cc1cc(NC(=O)c2ccccc2F)nc2c1c(=O)oc1ccccc12	1	0	24	-0.41	-10	-1	.
CCOC(=O)c1nnc(-c2ccc(C)cc2)nc1Sc1ccc(Cl)cc1	2	22	35	0.084	8	47*	19
CCCN1CCc2c(sc(NC(=O)c3ccc(S(=O)(=O)N(C)c4ccccc4)cc3)c2C(N)=O)C1	-155	3	16	.	.	40*	5
O=C(N=Nc1c(O)n(C2OC(=O)c3ccccc32)c2ccccc12)c1ccc(O)cc1 (stereo unspecified)	-2	2	-10	0.34	-13	105*	11
Cc1ccc(NC2=C(Cl)C(=O)OC2OC(C)C)c(C)c1 (stereo unspecified)	-8	2	5	-0.51	2	36*	0
N#Cc1nc(-c2ccc(OCc3ccc(Cl)cc3)cc2)oc1N1CCC(C(N)=O)CC1	9	3	5	-0.075	-8	1	.
Cc1ccc(NC(=O)CSc2ccc(Br)cc2)cc1S(=O)(=O)N1CCOCC1	-5	2	8	.	.	-2	.
COc1ccc(NC(=O)c2c(C)noc2C(C)C)cc1S(=O)(=O)N1CCCCC1	0	-2	5	.	.	2	.
C[C@H]1[C@H](c2ccccc2)C[C@@H](C(=O)O)C1(C)C	13	-2	13	.	.	-2	.
NC(=O)CC(NC(=O)Cc1cccc2ccccc12)c1ccc(NCCOc2ccccc2)c([N+](=O)[O-])c1 (stereo unspecified)	36	2	13	0.87	13	48*	39*
COc1ccc(-n2cnc3ccccc32)cc1	-2	1	47	-0.71	-22	3	.
CCN(C(=O)c1ccc(Cl)c(S(=O)(=O)Nc2c(C)n(C)n(-c3ccccc3)c2=O)c1)c1ccccc1	-2	1	12	.	.	0	.
C#CCNC(=O)C1CCN(c2ccc(S(=O)(=O)N3CCOCC3)cc2Cl)CC1	5	0	16	-0.56	-6	-1	.
